Measured values from ChEMBL document CHEMBL4428050, “Design, Synthesis, and Biological Evaluation of Substituted Pyrimidines as Potential Phosphatidylinositol 3-Kinase (PI3K) Inhibitors” (J Med Chem, 2016).
The source made the active and inactive calls. The calls are words filed in the database; no cut-off is given here.

Tests used:
[1] = test system: NCI-N87; test: Antiproliferative activity against human NCI-N87 cells after 72 hrs by CCK8 assay; format: functional, cell-based; conditions: Homo sapiens, NCI-N87, 72 h
[2] = species: Homo sapiens; test: Selectivity ratio of IC50 for PI3K p110beta/p85 (unknown origin) to IC50 for PI3K p110alpha/p85 (unknown origin)
[3] = test system: HL-60; test: Antiproliferative activity against human HL60 cells after 72 hrs by CCK8 assay; format: functional, cell-based; conditions: HL-60, 72 h
[4] = Inhibition of PI3K p110delta/p85 (unknown origin) using PIP2/ATP as substrate after 1 hr by kinase glo luminescent assay; design: species or system Homo sapiens
[5] = species: Homo sapiens; test: Inhibition of PI3K in human U937 cells assessed as suppression of AKT phosphorylation at S473 after 24 hrs by Western blot analysis; format: cell-based
[6] = test system: PANC-1; test: Antiproliferative activity against human PANC1 cells after 72 hrs by CCK8 assay; format: functional, cell-based; conditions: Homo sapiens, PANC-1, 72 h
[7] = target: PI3-kinase subunit gamma/Phosphoinositide 3-kinase regulatory subunit 5 (Homo sapiens, UniProt P48736); test: Inhibition of PI3K p110gamma/p101 (unknown origin) using PIP2/ATP as substrate after 1 hr by kinase glo luminescent assay; format: protein-complex assay
Chain of PI3-kinase subunit gamma/Phosphoinositide 3-kinase regulatory subunit 5 (P48736 whole entry): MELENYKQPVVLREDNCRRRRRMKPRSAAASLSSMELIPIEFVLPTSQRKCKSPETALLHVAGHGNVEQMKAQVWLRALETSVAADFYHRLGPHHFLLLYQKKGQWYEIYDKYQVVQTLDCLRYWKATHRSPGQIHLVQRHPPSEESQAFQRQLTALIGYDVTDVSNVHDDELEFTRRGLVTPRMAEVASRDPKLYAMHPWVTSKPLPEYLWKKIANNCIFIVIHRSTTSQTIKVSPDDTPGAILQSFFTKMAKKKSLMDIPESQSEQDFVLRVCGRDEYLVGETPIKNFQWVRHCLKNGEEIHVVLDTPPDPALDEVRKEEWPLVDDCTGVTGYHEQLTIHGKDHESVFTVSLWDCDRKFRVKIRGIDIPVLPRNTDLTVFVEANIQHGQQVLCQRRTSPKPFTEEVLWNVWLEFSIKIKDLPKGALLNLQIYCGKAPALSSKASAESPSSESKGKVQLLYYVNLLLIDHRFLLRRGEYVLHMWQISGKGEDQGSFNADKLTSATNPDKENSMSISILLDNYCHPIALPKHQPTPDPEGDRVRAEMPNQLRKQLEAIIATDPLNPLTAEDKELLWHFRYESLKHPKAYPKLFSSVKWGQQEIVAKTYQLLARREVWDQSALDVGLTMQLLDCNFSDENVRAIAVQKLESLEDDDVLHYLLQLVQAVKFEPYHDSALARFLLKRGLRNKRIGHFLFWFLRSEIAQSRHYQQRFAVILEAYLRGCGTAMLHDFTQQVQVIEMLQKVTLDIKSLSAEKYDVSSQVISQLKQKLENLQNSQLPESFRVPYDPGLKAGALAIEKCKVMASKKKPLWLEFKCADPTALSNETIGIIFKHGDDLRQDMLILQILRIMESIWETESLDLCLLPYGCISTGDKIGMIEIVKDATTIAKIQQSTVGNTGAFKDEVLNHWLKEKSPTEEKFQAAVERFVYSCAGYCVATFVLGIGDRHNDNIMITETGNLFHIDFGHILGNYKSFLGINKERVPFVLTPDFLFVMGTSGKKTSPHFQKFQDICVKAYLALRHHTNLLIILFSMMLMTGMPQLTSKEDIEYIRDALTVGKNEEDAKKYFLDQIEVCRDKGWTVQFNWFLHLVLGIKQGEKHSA
Chain of PI3-kinase subunit gamma/Phosphoinositide 3-kinase regulatory subunit 5 (Q8WYR1 whole entry, further chain): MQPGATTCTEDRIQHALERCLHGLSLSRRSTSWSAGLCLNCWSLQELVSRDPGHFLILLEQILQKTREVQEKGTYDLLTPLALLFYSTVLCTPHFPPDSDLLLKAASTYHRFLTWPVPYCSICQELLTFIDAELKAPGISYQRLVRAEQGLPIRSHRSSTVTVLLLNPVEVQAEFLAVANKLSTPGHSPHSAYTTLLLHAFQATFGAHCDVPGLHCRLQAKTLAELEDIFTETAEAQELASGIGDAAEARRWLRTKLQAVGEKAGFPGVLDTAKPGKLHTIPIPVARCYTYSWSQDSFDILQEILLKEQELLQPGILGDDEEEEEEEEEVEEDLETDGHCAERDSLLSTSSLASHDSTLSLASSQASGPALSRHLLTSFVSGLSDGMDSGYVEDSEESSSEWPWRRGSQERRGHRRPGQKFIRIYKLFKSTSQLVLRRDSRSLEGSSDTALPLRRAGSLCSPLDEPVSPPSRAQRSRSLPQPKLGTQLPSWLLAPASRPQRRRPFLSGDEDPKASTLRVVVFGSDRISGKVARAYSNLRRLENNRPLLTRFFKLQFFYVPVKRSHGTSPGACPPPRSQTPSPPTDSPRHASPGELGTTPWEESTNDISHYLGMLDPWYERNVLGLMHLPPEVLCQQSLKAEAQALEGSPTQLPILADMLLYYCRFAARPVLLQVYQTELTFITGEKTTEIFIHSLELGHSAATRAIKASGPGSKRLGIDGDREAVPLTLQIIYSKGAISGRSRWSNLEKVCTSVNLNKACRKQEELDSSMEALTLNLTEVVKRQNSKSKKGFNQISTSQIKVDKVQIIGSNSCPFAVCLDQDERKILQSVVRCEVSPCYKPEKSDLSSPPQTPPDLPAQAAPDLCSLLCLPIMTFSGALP

[8] = test system: MCF7; test: Antiproliferative activity against human MCF7 cells after 72 hrs by CCK8 assay; format: functional, cell-based; conditions: Homo sapiens, MCF7, 72 h
[9] = test system: A549; test: Antiproliferative activity against human A549 cells after 72 hrs by CCK8 assay; format: functional, cell-based; conditions: Homo sapiens, A549, 72 h
[10] = test system: MDA-MB-231; test: Antiproliferative activity against human MDA-MB-231 cells by WST8 assay; format: functional, cell-based
[11] = test system: U-937; test: Antiproliferative activity against human U937 cells after 72 hrs by CCK8 assay; format: functional, cell-based; conditions: Homo sapiens, U-937, 72 h
[12] = test system: MOLT-4; test: Antiproliferative activity against human MOLT4 cells after 72 hrs by CCK8 assay; format: functional, cell-based; conditions: Homo sapiens, MOLT-4, 72 h
[13] = test system: PC-3; test: Antiproliferative activity against human PC3 cells after 72 hrs by CCK8 assay; format: functional, cell-based; conditions: PC-3, 72 h
[14] = test system: A-431; test: Antiproliferative activity against human A431 cells after 72 hrs by CCK8 assay; format: functional, cell-based; conditions: Homo sapiens, A-431, 72 h
[15] = Inhibition of PI3K p110alpha/p85 (unknown origin) using PIP2/ATP as substrate after 1 hr by kinase glo luminescent assay; design: species or system Homo sapiens
How it was run: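 PI3K p110α activity read by Kinase-Glo Plus luminescence. IC50 is the mean of triplicate measurements.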

[16] = test system: SK-BR-3; test: Antiproliferative activity against human SK-BR-3 cells after 72 hrs by CCK8 assay; format: functional, cell-based; conditions: SK-BR-3, 72 h
[17] = test system: HeLa; test: Antiproliferative activity against human HeLa cells after 72 hrs by CCK8 assay; format: functional, cell-based; conditions: Homo sapiens, HeLa, 72 h
[18] = Inhibition of PI3K p110beta/p85 (unknown origin) using PIP2/ATP as substrate after 1 hr by kinase glo luminescent assay; design: species or system Homo sapiens
[19] = test system: K562; test: Antiproliferative activity against human K562 cells after 72 hrs by CCK8 assay; format: functional, cell-based; conditions: Homo sapiens, K562, 72 h
[20] = Toxicity in nude mouse xenografted with human MDA-MB-231 cells assessed as decrease in body weight at 30 mg/kg, ig administered every 2 days for 19 days measured during compound dosing; format: organism-based; conditions: in vivo, po
How it was run: (§1)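 Nude mice carried MDA-MB-231 xenograft tumours and received vehicle or 30 mg/kg intragastrically every two days for 19 days. Estimated tumour volume and body weight were followed over time. Tumours were dissected from 5 mice per group and weighed. Data are mean±SD, n=5, Student t test.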

[21] = test system: Huh-7; test: Antiproliferative activity against human HuH7 cells after 72 hrs by CCK8 assay; format: functional, cell-based; conditions: Huh-7, 72 h
[22] = test system: HT-1080; test: Antiproliferative activity against human HT1080 cells after 72 hrs by CCK8 assay; format: functional, cell-based; conditions: HT-1080, 72 h
[23] = test system: SGC-7901; test: Antiproliferative activity against human SGC7901 cells after 72 hrs by CCK8 assay; format: functional, cell-based; conditions: SGC-7901, 72 h
[24] = test system: BGC-823; test: Antiproliferative activity against human BGC823 cells after 72 hrs by CCK8 assay; format: functional, cell-based; conditions: Homo sapiens, BGC-823, 72 h
[25] = test system: MDA-MB-231; test: Antitumor activity against human MDA-MB-231 cells xenografted in nude mouse assessed as tumor size at 30 mg/kg, ig administered every 2 days for 19 days measured post last dose (reference value: 1065 +/- 142 mm'3); format: functional; how it was run: as §1
[26] = test system: DU-145; test: Antiproliferative activity against human DU145 cells after 72 hrs by CCK8 assay; format: functional, cell-based
[27] = test system: MDA-MB-231; test: Antitumor activity against human MDA-MB-231 cells xenografted in nude mouse assessed as tumor weight at 30 mg/kg, ig administered every 2 days for 19 days measured post last dose (reference value: 0.74 +/- 0.10 g); format: functional; how it was run: as §1
[28] = test system: Bel-7402; test: Antiproliferative activity against human Bel7402 cells after 72 hrs by CCK8 assay; format: functional, cell-based; conditions: Bel-7402, 72 h

CS(=O)(=O)N1CCN(C(=O)c2ccc(Nc3nc(-c4cnc(N)cc4C(F)(F)F)cc(N4CCOCC4)n3)cc2)CC1
IC50 [1]: 4220 nM | Ratio IC50 [2]: 112 | IC50 [3]: 2490 nM | IC50 [4]: 13 nM | inhibition [5]: Active | IC50 [6]: 3470 nM | IC50 [7]: 80 nM | IC50 [8]: 12800 nM | IC50 [9]: 9130 nM | IC50 [10]: 4340 nM | IC50 [11]: 4740 nM | IC50 [12]: 1960 nM | IC50 [13]: 19500 nM | IC50 [14]: 10500 nM | IC50 [15]: 18 nM | IC50 [16]: 4790 nM | IC50 [17]: > 100000 nM | IC50 [18]: 2010 nM

Nc1cc(C(F)(F)F)c(-c2cc(N3CCOCC3)nc(N3C[C@@H]4OCCO[C@H]4C3)n2)cn1 (racemic)
IC50 [1]: 1360 nM | IC50 [4]: 61 nM | IC50 [19]: 4260 nM | IC50 [6]: 3260 nM | IC50 [7]: 158 nM | IC50 [8]: 2420 nM | IC50 [9]: 3390 nM | IC50 [11]: 770 nM | Activity [20]: Non-Toxic | IC50 [21]: 4260 nM | IC50 [12]: 1000 nM | IC50 [22]: 4730 nM | IC50 [23]: 3140 nM | IC50 [14]: 3680 nM | IC50 [15]: 31 nM | IC50 [24]: 3090 nM | Activity [25]: 402 mm3 | IC50 ([26]; du-145): 1930 nM | IC50 [17]: 2660 nM | IC50 [18]: 175 nM | Activity [27]: 0.32 g | IC50 [28]: 3370 nM

Nc1cc(C(F)(F)F)c(-c2cc(N3CCOCC3)nc(N3CCOCC3)n2)cn1 [BUPARLISIB]
IC50 [1]: 660 nM | IC50 [4]: 62 nM | IC50 [19]: 1100 nM | inhibition [5]: Active | IC50 [6]: 1830 nM | IC50 [8]: 1500 nM | IC50 [9]: 1510 nM | IC50 [11]: 580 nM | IC50 [21]: 1510 nM | IC50 [12]: 800 nM | IC50 [22]: 2080 nM | IC50 [23]: 1240 nM | IC50 [14]: 1030 nM | IC50 [15]: 28 nM | IC50 [24]: 1430 nM | IC50 ([26]; Homo sapiens, DU-145, 72 h): 910 nM | IC50 [17]: 1170 nM | IC50 [18]: 259 nM | IC50 [28]: 1920 nM
